These results are taken from ChEMBL document CHEMBL4311941, “Development of Multifunctional Histone Deacetylase 6 Degraders with Potent Antimyeloma Activity” (J Med Chem, 2019).

Experiment [1] concerns the target T1, Protein cereblon/Zinc finger protein Aiolos (Homo sapiens) (UniProt Q96SW2+Q9UKT9). Briefly: Protac activity at CRBN/IKZF3 in human MM1S cells assessed as IKZF3 degradation at 100 nM incubated for 6 hrs followed by compound washout and measured after 12 hrs by Western blot analysis. In kind it is cell-based. In short, it runs like this: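 MM1S cells treated with 100 nM degrader for 6 h, then washed with PBS to remove compound. IKZF3 followed by immunoblot over up to 48 h after washout: RIPA lysate, SDS-PAGE, PVDF transfer, HRP secondary antibody and ECL imaging.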

Experiment [2] addresses T2, Protein cereblon/Protein deacetylase HDAC6 (Homo sapiens, UniProt Q9UBN7+Q96SW2). Briefly: Protac activity at CRBN/HDAC6 in human RS4:11 cells assessed as HDAC6 degradation up to 10 uM incubated for 6 hrs by Western blot analysis. In kind it is cell-based.
Experiment [3] concerns the target Cereblon/Ikaros (Homo sapiens) (UniProt Q96SW2+Q13422). Briefly: Protac activity at CRBN/IKZF1 in human MM1S cells assessed as IKZF1 degradation at 100 nM measured after 4 hrs by Western blot analysis. The class given is cell-based.
For experiment [4], the target named is T2, Protein cereblon/Protein deacetylase HDAC6. Briefly: Protac activity at CRBN/HDAC6 in human MM1S cells assessed as HDAC6 degradation at 100 nM incubated for 6 hrs followed by compound washout and measured up to 48 hrs by Western blot analysis. In kind it is cell-based. In short, it runs like this:
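MM1S cells treated 6 h with 100 nM, washed with PBS to remove compound, then HDAC6 followed by immunoblot for up to 48 h. Lysis in RIPA; SDS-PAGE and PVDF transfer; primary antibody 4 °C overnight, HRP secondary, ECL.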

Experiment [5] addresses T3, Protein cereblon/Histone deacetylase 1 (Homo sapiens) (UniProt Q13547+Q96SW2). Briefly: Protac activity at CRBN/HDAC1 in human MM1S cells assessed as HDAC1 degradation at 100 nM measured after 6 hrs in presence of proteasome inhibitor MG132 by Western blot analysis. The class given is cell-based.
Experiment [6] deals with MM1.S. Briefly: Effect on IKZF1 mRNA expression in human MM1S cells at 100 nM measured after 6 hrs by SYBR green dye-based qRT-PCR analysis. The class given is functional, cell-based. In short, it runs like this: (§1)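 After treatment, MM1S cells washed twice with cold PBS. Total RNA extracted and normalized, then reverse-transcribed. 10 ng cDNA amplified with SYBR Green: 50 °C 2 min, 95 °C 2 min, then 40 cycles of 95 °C 1 s / 60 °C 30 s, followed by a melt curve. Expression calculated by the 2−ΔΔCt method.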

The subject of experiment [7] is MM1.S. Briefly: Effect on HDAC6 mRNA expression in human MM1S cells at 100 nM measured after 6 hrs by SYBR green dye-based qRT-PCR analysis. In kind it is functional, cell-based. In short, it runs like this: as §1
Experiment [8] has as its system MM1.S. Briefly: Antiproliferative activity against human MM1S cells assessed as reduction in cell viability measured after 72 hrs by resazurin dye based assay relative to control. In kind it is functional. In short, it runs like this: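 MM1S cells seeded at 1 × 10^4 per well, left overnight, then given compound or DMSO vehicle (added as 5× dosing medium) for 72 h at 37 °C, 5% CO2. Resazurin added (10× solution, 1 mg/mL), then incubated overnight at 37 °C. OD read at 570 and 600 nm. Viability is relative to vehicle, n = 3. Curves fitted as [inhibitor] vs response (three parameters); test range 0.3 nM–3 μM.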

The target in another experiment is Histone deacetylase 9 (Homo sapiens, UniProt Q9UKV0). Briefly: Inhibition of human N-terminal tagged human HDAC9 expressed in HEK293T/17 using Boc-[TFA-Lys]-AMC as substrate preincubated for 10 mins followed by substrate addition and measured after 60 mins by fluorescence assay.
Chain of Histone deacetylase 9 (Q9UKV0 whole entry): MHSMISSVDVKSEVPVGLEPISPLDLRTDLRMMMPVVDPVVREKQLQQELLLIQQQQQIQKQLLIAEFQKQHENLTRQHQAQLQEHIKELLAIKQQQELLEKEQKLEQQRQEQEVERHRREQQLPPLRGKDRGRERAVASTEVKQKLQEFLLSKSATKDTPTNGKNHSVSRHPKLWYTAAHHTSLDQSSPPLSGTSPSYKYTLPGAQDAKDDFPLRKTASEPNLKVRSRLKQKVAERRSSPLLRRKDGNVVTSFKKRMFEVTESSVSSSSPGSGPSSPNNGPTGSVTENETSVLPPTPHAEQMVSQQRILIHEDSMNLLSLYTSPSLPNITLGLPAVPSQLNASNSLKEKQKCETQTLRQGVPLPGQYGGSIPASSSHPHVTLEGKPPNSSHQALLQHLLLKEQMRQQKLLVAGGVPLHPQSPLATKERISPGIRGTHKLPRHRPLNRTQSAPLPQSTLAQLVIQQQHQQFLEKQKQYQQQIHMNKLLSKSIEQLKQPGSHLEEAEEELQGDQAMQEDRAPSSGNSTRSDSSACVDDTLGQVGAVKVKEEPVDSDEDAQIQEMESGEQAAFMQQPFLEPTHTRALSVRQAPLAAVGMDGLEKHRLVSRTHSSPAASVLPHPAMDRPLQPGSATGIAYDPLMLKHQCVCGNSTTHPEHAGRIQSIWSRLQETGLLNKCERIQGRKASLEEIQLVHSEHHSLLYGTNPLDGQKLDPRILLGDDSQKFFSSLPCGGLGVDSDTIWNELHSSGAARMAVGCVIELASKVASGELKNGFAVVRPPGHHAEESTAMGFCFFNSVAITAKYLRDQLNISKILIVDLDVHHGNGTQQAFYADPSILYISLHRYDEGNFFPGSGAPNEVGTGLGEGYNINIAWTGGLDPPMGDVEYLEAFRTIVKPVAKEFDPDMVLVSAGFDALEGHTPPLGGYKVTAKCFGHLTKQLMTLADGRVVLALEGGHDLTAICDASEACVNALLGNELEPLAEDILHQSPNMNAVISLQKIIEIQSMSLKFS
Experiment [9] deals with T3, Protein cereblon/Histone deacetylase 1 (Homo sapiens). Briefly: Protac activity at CRBN/HDAC1 in human MM1S cells assessed as HDAC1 degradation measured after 6 hrs by Western blot analysis. In kind it is cell-based.
For a further experiment, the target named is Histone deacetylase 5 (Homo sapiens, UniProt Q9UQL6). Briefly: Inhibition of human N-terminal tagged human HDAC5 expressed in HEK293T/17 using Boc-[TFA-Lys]-AMC as substrate preincubated for 10 mins followed by substrate addition and measured after 60 mins by fluorescence assay.
Chain of Histone deacetylase 5 (Q9UQL6 whole entry): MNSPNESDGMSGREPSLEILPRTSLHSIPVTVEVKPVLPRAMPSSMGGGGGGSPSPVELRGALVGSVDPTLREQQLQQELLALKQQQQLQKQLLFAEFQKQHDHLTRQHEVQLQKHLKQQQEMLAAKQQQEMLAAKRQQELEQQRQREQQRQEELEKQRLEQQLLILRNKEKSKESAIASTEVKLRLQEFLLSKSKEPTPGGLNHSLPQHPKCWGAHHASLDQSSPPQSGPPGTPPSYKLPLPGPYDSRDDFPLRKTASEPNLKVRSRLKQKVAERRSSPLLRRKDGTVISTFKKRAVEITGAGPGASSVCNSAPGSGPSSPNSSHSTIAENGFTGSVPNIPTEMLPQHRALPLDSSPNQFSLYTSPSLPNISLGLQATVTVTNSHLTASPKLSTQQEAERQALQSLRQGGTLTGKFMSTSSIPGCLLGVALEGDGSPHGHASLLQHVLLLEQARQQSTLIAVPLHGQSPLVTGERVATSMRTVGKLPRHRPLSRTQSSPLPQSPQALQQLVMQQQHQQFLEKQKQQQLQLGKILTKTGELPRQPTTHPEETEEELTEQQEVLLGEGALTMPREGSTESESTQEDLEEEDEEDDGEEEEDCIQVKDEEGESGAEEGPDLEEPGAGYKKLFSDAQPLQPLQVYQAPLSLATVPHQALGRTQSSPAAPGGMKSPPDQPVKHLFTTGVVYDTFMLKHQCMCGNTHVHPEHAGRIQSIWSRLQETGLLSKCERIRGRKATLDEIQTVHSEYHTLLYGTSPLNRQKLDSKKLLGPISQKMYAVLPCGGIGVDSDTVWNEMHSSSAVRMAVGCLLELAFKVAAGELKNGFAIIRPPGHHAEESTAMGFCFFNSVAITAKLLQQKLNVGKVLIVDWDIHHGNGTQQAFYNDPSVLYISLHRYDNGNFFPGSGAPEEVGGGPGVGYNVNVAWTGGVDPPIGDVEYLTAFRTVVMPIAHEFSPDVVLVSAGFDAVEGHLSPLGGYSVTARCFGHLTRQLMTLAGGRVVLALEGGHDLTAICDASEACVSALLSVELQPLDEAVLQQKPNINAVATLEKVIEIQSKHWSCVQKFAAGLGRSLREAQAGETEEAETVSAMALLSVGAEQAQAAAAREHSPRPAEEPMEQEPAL
Experiment [10] concerns the target T1, Protein cereblon/Zinc finger protein Aiolos (Homo sapiens). Briefly: Protac activity at CRBN/IKZF3 in human MM1S cells assessed as IKZF3 degradation at 100 nM measured after 6 hrs in presence of E3 ligase ligand pomalidomide by Western blot analysis. In kind it is cell-based. In short, it runs like this:
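MM1S cells seeded at 1 × 10^6 per well overnight. Pretreated 1 h with pomalidomide, Next-A, MLN 4924 or DMSO, then given 100 nM degrader or DMSO for 6 h. Lysed in RIPA with protease inhibitors, 10−40 μg protein run on SDS-PAGE and transferred to PVDF. Blots probed for IKZF1/IKZF3, detected by ECL and quantified by densitometry.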

Experiment [11] deals with T2, Protein cereblon/Protein deacetylase HDAC6. Briefly: Protac activity at CRBN/HDAC6 in human Jurkat cells assessed as HDAC6 degradation at 10 to 100 nM incubated for 6 hrs by Western blot analysis. In kind it is cell-based.
Experiment [12] shares this target. Briefly: Protac activity at CRBN/HDAC6 in human MCF7 cells assessed as HDAC6 degradation up to 10 uM incubated for 6 hrs by Western blot analysis. The class given is cell-based.
The target is the same in experiment [13]. Briefly: Protac activity at CRBN/HDAC6 in human MM1S cells assessed as HDAC6 degradation at 100 nM measured after 6 hrs in presence of E3 ligase ligand pomalidomide by Western blot analysis. In kind it is cell-based.

SMILES strings stand for the structures. The source made the active and inactive calls. The calls are words filed in the database; no cut-off is given here.

T2 sequence (Q96SW2 whole entry, looked up): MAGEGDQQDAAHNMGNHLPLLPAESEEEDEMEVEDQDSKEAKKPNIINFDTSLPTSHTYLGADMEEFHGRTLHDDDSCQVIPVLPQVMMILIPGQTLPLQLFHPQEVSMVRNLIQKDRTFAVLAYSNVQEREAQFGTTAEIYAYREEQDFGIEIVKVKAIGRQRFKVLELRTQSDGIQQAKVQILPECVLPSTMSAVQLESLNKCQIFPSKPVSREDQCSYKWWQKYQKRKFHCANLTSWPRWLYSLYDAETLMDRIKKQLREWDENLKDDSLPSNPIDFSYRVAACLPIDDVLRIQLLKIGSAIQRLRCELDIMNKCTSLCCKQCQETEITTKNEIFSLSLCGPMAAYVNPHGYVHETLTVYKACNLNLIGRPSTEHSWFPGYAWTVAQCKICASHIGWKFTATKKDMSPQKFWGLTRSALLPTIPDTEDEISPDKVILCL
T2 sequence (Q9UBN7 whole entry, looked up): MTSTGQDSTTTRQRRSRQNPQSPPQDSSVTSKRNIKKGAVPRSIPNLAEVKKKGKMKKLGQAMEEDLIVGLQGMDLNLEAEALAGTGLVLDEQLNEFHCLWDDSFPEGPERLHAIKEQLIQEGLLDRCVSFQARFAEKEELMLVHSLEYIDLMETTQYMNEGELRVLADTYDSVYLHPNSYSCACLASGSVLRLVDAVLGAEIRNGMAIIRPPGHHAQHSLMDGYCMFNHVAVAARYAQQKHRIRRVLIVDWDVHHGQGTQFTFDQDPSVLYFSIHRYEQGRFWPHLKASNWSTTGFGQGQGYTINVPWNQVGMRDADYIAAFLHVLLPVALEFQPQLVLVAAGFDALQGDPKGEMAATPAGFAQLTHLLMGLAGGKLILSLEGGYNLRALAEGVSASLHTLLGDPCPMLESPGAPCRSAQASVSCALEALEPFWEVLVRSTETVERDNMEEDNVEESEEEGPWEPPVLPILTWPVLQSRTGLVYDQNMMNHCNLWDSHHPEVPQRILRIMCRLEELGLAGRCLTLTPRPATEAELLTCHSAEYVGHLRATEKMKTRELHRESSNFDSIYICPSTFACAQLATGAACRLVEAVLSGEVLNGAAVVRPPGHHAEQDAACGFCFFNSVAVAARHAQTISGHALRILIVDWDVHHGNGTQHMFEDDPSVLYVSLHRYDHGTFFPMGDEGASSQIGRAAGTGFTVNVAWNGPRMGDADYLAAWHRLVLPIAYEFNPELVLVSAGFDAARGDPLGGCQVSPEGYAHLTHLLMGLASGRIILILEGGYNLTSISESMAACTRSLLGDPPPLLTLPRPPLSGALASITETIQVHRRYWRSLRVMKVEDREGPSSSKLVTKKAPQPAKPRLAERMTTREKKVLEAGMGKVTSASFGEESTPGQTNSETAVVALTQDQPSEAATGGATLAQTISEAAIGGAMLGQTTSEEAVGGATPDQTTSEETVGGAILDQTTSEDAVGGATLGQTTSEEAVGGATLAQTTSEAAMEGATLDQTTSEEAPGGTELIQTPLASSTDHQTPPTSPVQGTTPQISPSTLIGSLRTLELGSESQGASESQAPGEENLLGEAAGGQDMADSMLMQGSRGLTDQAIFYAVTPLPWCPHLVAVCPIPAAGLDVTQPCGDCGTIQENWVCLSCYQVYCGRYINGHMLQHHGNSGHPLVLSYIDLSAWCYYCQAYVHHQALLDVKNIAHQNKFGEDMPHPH
T3 sequence (Q13547 whole entry, looked up): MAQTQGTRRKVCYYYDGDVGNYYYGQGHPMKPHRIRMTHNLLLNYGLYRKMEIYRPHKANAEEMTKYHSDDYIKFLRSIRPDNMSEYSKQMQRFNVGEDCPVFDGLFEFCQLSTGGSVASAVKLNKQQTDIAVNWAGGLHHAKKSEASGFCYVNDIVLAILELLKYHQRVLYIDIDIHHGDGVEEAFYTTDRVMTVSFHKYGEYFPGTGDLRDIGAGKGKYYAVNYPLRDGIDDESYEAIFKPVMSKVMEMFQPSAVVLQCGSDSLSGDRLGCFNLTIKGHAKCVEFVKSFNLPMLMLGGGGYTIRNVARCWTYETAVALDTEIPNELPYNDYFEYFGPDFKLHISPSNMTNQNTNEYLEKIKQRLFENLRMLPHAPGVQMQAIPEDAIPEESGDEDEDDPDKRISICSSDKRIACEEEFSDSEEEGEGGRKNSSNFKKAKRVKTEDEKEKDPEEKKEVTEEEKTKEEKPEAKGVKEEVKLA
T3 sequence (Q96SW2 whole entry, looked up): as the sequence (Q96SW2 whole entry, looked up) above
T1 sequence (Q96SW2 whole entry, looked up): as above
T1 sequence (Q9UKT9 whole entry, looked up): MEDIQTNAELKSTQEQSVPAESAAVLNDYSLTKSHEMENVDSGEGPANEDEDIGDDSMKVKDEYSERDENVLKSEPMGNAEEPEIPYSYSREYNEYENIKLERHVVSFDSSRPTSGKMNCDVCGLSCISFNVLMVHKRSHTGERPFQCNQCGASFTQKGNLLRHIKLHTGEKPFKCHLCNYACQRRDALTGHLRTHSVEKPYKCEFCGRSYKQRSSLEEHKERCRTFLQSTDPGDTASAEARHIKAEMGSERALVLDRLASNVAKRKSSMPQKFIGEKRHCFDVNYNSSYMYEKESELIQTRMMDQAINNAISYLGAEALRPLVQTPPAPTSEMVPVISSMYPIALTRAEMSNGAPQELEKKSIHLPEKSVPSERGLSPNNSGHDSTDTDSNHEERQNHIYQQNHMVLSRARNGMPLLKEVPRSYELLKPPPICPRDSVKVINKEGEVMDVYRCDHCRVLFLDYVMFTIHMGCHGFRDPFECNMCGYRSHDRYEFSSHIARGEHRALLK

With `CCCCN(Cc1ccc(C(=O)NO)cc1)C(=O)Nc1ccc(OCCCCCn2cc(CNc3cccc4c3C(=O)N(C3CCC(=O)NC3=O)C4=O)nn2)cc1` (stereo not given), the outcome in [1], in [5], in experiment [9] and in experiment [13] was inactive. Besides, the result (in experiment [2]; in [3]; in experiment [4]; in the experiment on MM1.S [6]; in the experiment with MM1.S [7]; in experiment [10]) was Active. The outcome in experiment [11] and in experiment [12] was Active. Moreover, the Imax in the experiment with MM1.S [8] was found to be 63.1%. Further, the IC50 against Histone deacetylase 9 and on Histone deacetylase 5 was 0.3 to 30 µM throughout.
